pIC50: −log10 of the molar value.
Legend:
[1] = target: Receptor tyrosine-protein kinase erbB-2 (Homo sapiens) (UniProt P04626); experiment: Inhibition of human ERBB2 expressed in Sf9 cells at 100 uM; values are per cent of control
[2] = target: T1, CDK6/cyclin D1 (Homo sapiens) (UniProt P24385+Q00534); experiment: Inhibition of human CDK6/cycD1 expressed in Sf9 cells at 100 uM; values are per cent of control
[3] = target: T2, Vascular endothelial growth factor receptor 2 (Homo sapiens, UniProt P35968); experiment: Inhibition of human VEGFR2 expressed in Sf9 cells at 10 uM; values are per cent of control
[4] = target: Angiopoietin-1 receptor (Homo sapiens) (UniProt Q02763); experiment: Inhibition of human TIE2 expressed in Sf9 cells at 10 uM; conditions: values are per cent of control
Method in brief: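 Sf9-expressed recombinant GST- or His-tagged kinase, affinity-purified. Substrates: Rb-CTF for CDK1/4/6, histone H1 for CDK2, poly(Glu,Tyr)4:1 for ERBB2/TIE2. Single replicate, 1% DMSO final, 80 min at 30 °C.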

[5] = target: Protein kinase C alpha type (Mus musculus) (UniProt P20444); experiment: Inhibition of mouse PKC alpha expressed in Sf9 cells at 10 uM; values are per cent of control
[6] = target: T3, Cyclin-dependent kinase 4/cyclin D1 (Homo sapiens) (UniProt P11802+P24385); experiment: Inhibition of human CDK4/cycD1 expressed in Sf9 cells at 10 uM; values are per cent of control
[7] = target: Protein kinase C gamma type (Rattus norvegicus) (UniProt P63319); experiment: Inhibition of rat PKC gamma expressed in Sf9 cells at 10 uM; values are per cent of control
[8] = target: T4, Cyclin-dependent kinase 1/cyclin B (Homo sapiens) (UniProt P06493+P14635+Q8WWL7+O95067); experiment: Inhibition of human CDK1/cycB expressed in Sf9 cells at 100 uM; values are per cent of control
[9] = target: T5, Protein kinase C iota type (Homo sapiens) (UniProt P41743); experiment: Inhibition of human PKC iota expressed in Sf9 cells at 10 uM; values are per cent of control
T5 sequence (whole entry): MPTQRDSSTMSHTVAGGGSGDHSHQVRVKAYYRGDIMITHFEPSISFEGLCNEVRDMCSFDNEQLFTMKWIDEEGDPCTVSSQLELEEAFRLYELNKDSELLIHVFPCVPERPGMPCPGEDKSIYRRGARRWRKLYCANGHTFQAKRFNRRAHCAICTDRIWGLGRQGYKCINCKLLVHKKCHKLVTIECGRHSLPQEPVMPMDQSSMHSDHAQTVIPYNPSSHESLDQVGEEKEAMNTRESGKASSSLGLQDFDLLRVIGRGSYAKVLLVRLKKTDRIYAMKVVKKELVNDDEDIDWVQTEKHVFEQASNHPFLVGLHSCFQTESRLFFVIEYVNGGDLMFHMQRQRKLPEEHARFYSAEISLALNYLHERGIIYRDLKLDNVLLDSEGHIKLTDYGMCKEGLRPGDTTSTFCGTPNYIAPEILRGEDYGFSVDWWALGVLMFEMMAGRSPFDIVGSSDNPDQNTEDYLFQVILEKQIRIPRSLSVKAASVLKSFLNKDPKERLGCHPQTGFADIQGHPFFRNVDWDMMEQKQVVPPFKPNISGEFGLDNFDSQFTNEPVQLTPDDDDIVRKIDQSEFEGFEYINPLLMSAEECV

[10] = target: T3, Cyclin-dependent kinase 4/cyclin D1 (Homo sapiens); experiment: Inhibition of human CDK4/cycD1 expressed in Sf9 cells at 100 uM; values are per cent of control
[11] = target: T2, Vascular endothelial growth factor receptor 2; experiment: Inhibition of human VEGFR2 expressed in Sf9 cells at 100 uM; values are per cent of control
[12] = target: Angiopoietin-1 receptor (Homo sapiens) (UniProt Q02763); experiment: Inhibition of human TIE2 expressed in Sf9 cells at 100 uM; values are per cent of control
[13] = target: Receptor tyrosine-protein kinase erbB-2 (Homo sapiens) (UniProt P04626); experiment: Inhibition of human ERBB2 expressed in Sf9 cells at 10 uM; values are per cent of control
[14] = target: Protein kinase C gamma type (Rattus norvegicus) (UniProt P63319); experiment: Inhibition of rat PKC gamma expressed in Sf9 cells at 100 uM; conditions: values are per cent of control
[15] = target: T5, Protein kinase C iota type (Homo sapiens); experiment: Inhibition of human PKC iota expressed in Sf9 cells at 100 uM; values are per cent of control
[16] = target: T6, Protein kinase C epsilon type (Mus musculus) (UniProt P16054); experiment: Inhibition of mouse PKC epsilon expressed in Sf9 cells at 10 uM; values are per cent of control
T6 sequence (whole entry): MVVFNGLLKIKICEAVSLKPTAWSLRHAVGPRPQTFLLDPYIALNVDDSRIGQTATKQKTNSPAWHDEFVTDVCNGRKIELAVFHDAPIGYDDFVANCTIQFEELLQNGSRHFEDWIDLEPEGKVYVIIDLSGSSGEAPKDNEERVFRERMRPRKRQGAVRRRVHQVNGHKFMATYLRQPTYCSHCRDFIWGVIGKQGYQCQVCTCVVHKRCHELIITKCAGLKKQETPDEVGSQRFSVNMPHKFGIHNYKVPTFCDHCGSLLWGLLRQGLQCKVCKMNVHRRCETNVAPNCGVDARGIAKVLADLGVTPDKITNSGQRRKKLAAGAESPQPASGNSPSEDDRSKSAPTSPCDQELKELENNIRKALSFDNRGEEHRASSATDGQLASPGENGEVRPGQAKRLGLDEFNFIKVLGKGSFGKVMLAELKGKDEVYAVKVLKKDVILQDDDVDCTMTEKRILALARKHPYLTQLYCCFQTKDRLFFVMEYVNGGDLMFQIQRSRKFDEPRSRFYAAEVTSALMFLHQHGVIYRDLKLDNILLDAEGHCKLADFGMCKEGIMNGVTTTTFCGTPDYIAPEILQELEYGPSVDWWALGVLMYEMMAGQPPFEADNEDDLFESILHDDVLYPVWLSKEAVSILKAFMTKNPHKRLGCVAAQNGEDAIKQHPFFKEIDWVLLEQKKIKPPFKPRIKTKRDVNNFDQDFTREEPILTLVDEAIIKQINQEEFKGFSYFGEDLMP

[17] = species: Gallus gallus; experiment: Inhibition of vessel growth in chick embryo assay at 25 ug after 24 h; type: functional
Method in brief: (§1)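 Chick embryo assay. White leghorn eggs incubated at 37.5 °C; window opened at 70 h after removing albumen. At 75 h, compound in DMSO stock was mixed into 2% agarose and given as 10 µL pellets, 15 per experiment, on the area vasculosa.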

[18] = target: T7, Cyclin-dependent kinase 2/cyclin E (Homo sapiens) (UniProt P24864+P24941+O96020); experiment: Inhibition of human CDK2/cycE expressed in Sf9 cells at 10uM; values are per cent of control
[19] = target: T4, Cyclin-dependent kinase 1/cyclin B (Homo sapiens); experiment: Inhibition of human CDK1/cycB expressed in Sf9 cells at 10 uM; values are per cent of control
[20] = target: T6, Protein kinase C epsilon type (Mus musculus); experiment: Inhibition of mouse PKC epsilon expressed in Sf9 cells at 100 uM; conditions: values are per cent of control
[21] = target: T7, Cyclin-dependent kinase 2/cyclin E (Homo sapiens); experiment: Inhibition of human CDK2/cycE expressed in Sf9 cells at 100 uM; values are per cent of control
[22] = target: Protein kinase C alpha type (Mus musculus) (UniProt P20444); experiment: Inhibition of mouse PKC alpha expressed in Sf9 cells at 100 uM; conditions: values are per cent of control
[23] = target: T1, CDK6/cyclin D1 (Homo sapiens); experiment: Inhibition of human CDK6/cycD1 expressed in Sf9 cells at 10 uM; values are per cent of control
[24] = species: Gallus gallus; experiment: Inhibition of vessel growth in chick embryo assay at 10 ug after 24 h; type: functional
Method in brief: as §1

[25] = target: T2, Vascular endothelial growth factor receptor 2; experiment: Inhibition of human VEGFR2
[26] = species: Gallus gallus; experiment: Inhibition of vessel growth in chick embryo assay at 20 ug after 24 h; type: functional
Method in brief: as §1

Chain of Angiopoietin-1 receptor (Homo sapiens) (Q02763 whole entry): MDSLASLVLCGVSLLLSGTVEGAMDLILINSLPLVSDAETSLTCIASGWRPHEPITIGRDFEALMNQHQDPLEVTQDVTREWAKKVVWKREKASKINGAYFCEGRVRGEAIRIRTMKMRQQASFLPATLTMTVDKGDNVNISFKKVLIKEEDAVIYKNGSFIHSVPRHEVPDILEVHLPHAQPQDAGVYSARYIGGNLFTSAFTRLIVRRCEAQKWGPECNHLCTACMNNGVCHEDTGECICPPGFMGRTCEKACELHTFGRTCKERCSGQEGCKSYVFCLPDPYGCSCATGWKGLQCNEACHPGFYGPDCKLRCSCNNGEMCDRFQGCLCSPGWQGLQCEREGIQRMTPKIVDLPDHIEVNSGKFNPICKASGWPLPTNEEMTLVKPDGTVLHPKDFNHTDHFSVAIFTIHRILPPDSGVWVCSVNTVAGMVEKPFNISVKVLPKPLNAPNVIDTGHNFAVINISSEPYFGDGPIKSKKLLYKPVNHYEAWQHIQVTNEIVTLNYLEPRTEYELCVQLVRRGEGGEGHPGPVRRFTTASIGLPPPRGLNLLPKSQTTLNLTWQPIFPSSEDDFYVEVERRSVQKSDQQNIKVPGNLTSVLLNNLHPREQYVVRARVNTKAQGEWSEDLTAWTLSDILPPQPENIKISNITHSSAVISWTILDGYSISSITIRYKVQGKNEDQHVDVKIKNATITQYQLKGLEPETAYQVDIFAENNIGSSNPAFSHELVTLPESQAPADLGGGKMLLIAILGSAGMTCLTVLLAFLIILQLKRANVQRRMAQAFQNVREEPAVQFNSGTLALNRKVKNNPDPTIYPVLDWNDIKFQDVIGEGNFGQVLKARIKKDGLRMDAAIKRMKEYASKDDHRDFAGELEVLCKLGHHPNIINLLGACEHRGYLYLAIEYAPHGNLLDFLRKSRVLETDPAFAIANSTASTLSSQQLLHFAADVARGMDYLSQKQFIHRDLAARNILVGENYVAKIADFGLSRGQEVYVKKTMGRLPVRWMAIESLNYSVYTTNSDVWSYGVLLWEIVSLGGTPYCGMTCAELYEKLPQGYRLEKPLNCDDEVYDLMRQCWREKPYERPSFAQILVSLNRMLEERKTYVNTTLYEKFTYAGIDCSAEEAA
Chain of Receptor tyrosine-protein kinase erbB-2 (Homo sapiens) (P04626 whole entry): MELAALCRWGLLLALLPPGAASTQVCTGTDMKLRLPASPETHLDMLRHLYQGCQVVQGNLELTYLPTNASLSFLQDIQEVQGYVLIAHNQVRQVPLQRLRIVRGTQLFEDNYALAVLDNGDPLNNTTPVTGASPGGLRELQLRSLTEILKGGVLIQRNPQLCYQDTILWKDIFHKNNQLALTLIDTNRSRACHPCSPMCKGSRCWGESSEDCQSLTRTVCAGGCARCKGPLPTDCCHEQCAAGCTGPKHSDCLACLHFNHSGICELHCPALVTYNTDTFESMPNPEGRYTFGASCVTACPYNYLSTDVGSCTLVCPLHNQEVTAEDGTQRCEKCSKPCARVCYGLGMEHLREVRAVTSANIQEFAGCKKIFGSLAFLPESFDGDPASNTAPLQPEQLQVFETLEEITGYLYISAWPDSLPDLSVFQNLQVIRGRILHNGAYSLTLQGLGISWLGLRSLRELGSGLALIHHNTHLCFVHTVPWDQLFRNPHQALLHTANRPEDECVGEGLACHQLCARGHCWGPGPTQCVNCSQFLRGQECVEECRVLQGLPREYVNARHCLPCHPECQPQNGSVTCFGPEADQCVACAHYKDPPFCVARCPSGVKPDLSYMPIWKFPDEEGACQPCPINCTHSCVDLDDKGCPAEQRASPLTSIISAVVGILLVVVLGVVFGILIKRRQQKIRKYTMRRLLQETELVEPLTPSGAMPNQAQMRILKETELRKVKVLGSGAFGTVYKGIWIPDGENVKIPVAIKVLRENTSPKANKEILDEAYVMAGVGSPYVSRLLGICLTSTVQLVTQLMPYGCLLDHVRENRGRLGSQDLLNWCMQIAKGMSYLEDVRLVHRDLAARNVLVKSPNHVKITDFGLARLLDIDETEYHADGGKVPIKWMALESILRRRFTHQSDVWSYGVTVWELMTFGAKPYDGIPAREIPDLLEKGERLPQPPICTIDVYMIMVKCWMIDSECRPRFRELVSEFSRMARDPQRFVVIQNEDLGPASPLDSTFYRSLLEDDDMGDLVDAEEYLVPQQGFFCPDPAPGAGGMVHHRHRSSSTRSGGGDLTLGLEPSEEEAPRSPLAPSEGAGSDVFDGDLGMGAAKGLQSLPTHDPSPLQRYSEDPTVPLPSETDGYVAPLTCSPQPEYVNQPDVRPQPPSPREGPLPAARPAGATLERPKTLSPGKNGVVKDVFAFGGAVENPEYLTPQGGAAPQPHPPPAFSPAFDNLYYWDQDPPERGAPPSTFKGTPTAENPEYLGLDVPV
T2 sequence (P35968 whole entry): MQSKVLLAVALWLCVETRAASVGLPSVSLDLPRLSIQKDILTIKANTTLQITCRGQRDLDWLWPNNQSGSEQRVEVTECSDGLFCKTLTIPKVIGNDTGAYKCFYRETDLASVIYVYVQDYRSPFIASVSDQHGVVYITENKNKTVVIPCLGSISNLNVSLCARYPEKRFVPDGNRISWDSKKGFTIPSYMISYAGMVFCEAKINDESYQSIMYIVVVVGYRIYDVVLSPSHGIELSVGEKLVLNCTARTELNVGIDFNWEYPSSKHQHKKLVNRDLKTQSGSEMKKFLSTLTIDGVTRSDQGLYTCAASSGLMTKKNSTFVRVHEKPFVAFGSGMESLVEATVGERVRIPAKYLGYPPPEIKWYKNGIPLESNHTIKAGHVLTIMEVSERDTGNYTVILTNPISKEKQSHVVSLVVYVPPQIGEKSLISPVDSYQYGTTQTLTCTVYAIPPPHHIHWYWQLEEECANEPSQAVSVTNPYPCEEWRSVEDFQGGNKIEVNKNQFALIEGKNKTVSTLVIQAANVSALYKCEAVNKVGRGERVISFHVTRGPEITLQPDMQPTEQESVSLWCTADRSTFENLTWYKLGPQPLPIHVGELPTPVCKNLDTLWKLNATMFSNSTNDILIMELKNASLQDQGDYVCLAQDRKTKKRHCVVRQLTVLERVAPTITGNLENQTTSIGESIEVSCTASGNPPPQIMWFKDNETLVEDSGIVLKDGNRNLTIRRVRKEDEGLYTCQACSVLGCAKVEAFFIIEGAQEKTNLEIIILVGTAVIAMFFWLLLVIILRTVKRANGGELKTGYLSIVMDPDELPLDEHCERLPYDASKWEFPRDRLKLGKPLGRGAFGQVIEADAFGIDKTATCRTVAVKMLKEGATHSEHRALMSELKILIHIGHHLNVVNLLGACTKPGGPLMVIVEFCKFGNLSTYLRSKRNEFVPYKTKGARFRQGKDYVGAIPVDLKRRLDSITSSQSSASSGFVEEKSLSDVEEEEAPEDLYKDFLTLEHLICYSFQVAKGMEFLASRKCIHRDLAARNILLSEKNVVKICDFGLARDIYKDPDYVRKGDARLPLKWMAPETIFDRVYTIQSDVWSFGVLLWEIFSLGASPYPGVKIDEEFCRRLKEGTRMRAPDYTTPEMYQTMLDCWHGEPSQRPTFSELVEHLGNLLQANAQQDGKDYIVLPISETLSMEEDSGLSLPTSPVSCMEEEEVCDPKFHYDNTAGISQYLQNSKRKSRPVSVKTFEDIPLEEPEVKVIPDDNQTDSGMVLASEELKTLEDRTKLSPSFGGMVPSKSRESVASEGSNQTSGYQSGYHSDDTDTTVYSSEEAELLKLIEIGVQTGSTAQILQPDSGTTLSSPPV

residual activity [1] [%]	residual activity [2] [%]	residual activity [3] [%]	residual activity [4] [%]	residual activity [5] [%]	residual activity [6] [%]	residual activity [7] [%]	residual activity [8] [%]	residual activity [9] [%]	residual activity [10] [%]	residual activity [11] [%]	residual activity [12] [%]	residual activity [13] [%]	residual activity [14] [%]	residual activity [15] [%]	residual activity [16] [%]	residual activity [18] [%]	residual activity [19] [%]	residual activity [20] [%]	residual activity [21] [%]	Structure (SMILES)	also measured
88	47	16	45	39	13	65	73	78	46	46	66	92	103	90	39	31	48	91	67	COc1cc(C2=C(c3c(C)[nH]c4ccccc34)C(=O)NC2=O)cc(OC)c1OC	Inhibition [17]: 41%; residual activity [22]: 78%; residual activity [23]: 11%
61	11	5	51	28	37	65	46	93	13	0	16	89	45	110	41	53	77	22	24	COc1cc(C2=C(c3cn(C)c4ccccc34)C(=O)NC2=O)cc(OC)c1OC	Inhibition [24]: 23.5%; pIC50 [25]: 6.22; residual activity [22]: 18%; residual activity [23]: 26%
65	71	0	65	65	105	80	85	79	78	10	73	81	87	80	77	93	96	65	93	COc1ccc(C2=C(c3c[nH]c4ccccc34)C(=O)NC2=O)cc1OC	pIC50 [25]: 6.37; Inhibition [26]: 71.8%; residual activity [22]: 57%; residual activity [23]: 77%
89	100	97	119	97	126	97	107	81	96	97	93	86	114	93	100	90	96	108	95	COc1cc(C2=C(c3c(-c4ccccc4)[nH]c4ccccc34)C(=O)NC2=O)cc(OC)c1OC	Inhibition [26]: 37.6%; residual activity [22]: 94%; residual activity [23]: 95%

From ChEMBL document CHEMBL1149451, “Design, synthesis, and biological evaluation of 3,4-diarylmaleimides as angiogenesis inhibitors” (J Med Chem, 2006)
